Results: ChEMBL document CHEMBL2046365, “Total synthesis and antifungal activity of (2S,3R)-2-aminododecan-3-ol” (2012)
Converted amounts (≈) assume the structure as drawn.

Tests used:
Type in all cases: functional
Nakaseomyces glabratus [1] = assay: Antifungal activity against Candida glabrata
Method in brief: (§1)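 Well diffusion on Mueller-Hinton agar plates, each surface-seeded with 0.1 mL of an MTCC Candida reference strain suspension at 1.5 × 10⁸ cfu/mL (0.5 McFarland). Compound added to 6.0 mm cork-bored wells at 300–1.4 per well; methanol well as negative control. Plates incubated 24 h at 30 °C. MIC taken as the lowest concentration giving an inhibition zone. Duplicates, mean reported.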

[Candida] aaseri = Antifungal activity against Candida aaseri MTCC 1962 after 24 hrs by well diffusion method; method in brief: as §1
Candida parapsilosis = assay: Antifungal activity against Candida parapsilosis MTCC 1744 after 24 hrs by well diffusion method; method in brief: as §1
Candida albicans [2] = assay: Antifungal activity against Candida albicans MTCC 854 after 24 hrs by well diffusion method; method in brief: as §1
Candida albicans [3] = assay: Antifungal activity against Candida albicans MTCC 183 after 24 hrs by well diffusion method; method in brief: as §1
Candida albicans [4] = assay: Antifungal activity against Candida albicans; method in brief: as §1
Candida albicans [5] = assay: Antifungal activity against Candida albicans MTCC 7315 after 24 hrs by well diffusion method; method in brief: as §1
Candida albicans [6] = assay: Antifungal activity against Candida albicans MTCC 3958 after 24 hrs by well diffusion method; method in brief: as §1
Nakaseomyces glabratus [7] = assay: Antifungal activity against Candida glabrata MTCC 3019 after 24 hrs by well diffusion method; method in brief: as §1
[8] = Yamadazyma aaseri, MTCC 1962, 24 h
[9] = Lodderomyces parapsilosis, MTCC 1744, 24 h

CCCCCCCCC[C@@H](O)[C@H](C)N
MIC (Nakaseomyces glabratus [1]): 30 µg/mL (≈ 149 µM)
MIC ([Candida] aaseri; [8]): 9.9 µg/mL (≈ 49.2 µM)
MIC (Candida parapsilosis; [9]): 4.9 µg/mL (≈ 24.3 µM)
MIC (Candida albicans [2]; MTCC 854, 24 h): 37.5 µg/mL (≈ 186 µM)
MIC (Candida albicans [3]; MTCC 183, 24 h): 9.9 µg/mL (≈ 49.2 µM)
MIC (Candida albicans [4]): 0.7 µg/mL (≈ 3.48 µM)
MIC (Candida albicans [5]; MTCC 7315, 24 h): 9.9 µg/mL (≈ 49.2 µM)
MIC (Candida albicans [6]; MTCC 3958, 24 h): 19.8 µg/mL (≈ 98.3 µM)
MIC (Nakaseomyces glabratus [7]; MTCC 3019, 24 h): 9.9 µg/mL (≈ 49.2 µM)

C[C@@H]1[C@H](O)[C@@H](C)/C=C/C=C/C=C/C=C/C=C/C=C/C=C/[C@H](O[C@@H]2O[C@H](C)[C@@H](O)[C@H](N)[C@@H]2O)C[C@@H]2O[C@](O)(C[C@@H](O)C[C@@H](O)[C@H](O)CC[C@@H](O)C[C@@H](O)CC(=O)O[C@H]1C)C[C@H](O)[C@H]2C(=O)O [AMPHOTERICIN B]
MIC ([Candida] aaseri; [8]): 300 µg/mL (≈ 325 µM)
MIC (Candida parapsilosis; [9]): 300 µg/mL (≈ 325 µM)
MIC (Candida albicans [2]; MTCC 854, 24 h): 300 µg/mL (≈ 325 µM)
MIC (Candida albicans [3]; MTCC 183, 24 h): 300 µg/mL (≈ 325 µM)
MIC (Candida albicans [5]; MTCC 7315, 24 h): 300 µg/mL (≈ 325 µM)
MIC (Candida albicans [6]; MTCC 3958, 24 h): 300 µg/mL (≈ 325 µM)
MIC (Nakaseomyces glabratus [7]; MTCC 3019, 24 h): 300 µg/mL (≈ 325 µM)

OC(Cn1cncn1)(Cn1cncn1)c1ccc(F)cc1F [FLUCONAZOLE]
MIC ([Candida] aaseri; [8]): 75 µg/mL (≈ 245 µM)
MIC (Candida parapsilosis; [9]): 18.8 µg/mL (≈ 61.4 µM)
MIC (Candida albicans [2]; MTCC 854, 24 h): 37.5 µg/mL (≈ 122 µM)
MIC (Candida albicans [3]; MTCC 183, 24 h): 37.5 µg/mL (≈ 122 µM)
MIC (Candida albicans [5]; MTCC 7315, 24 h): 37.5 µg/mL (≈ 122 µM)
MIC (Candida albicans [6]; MTCC 3958, 24 h): 75 µg/mL (≈ 245 µM)
MIC (Nakaseomyces glabratus [7]; MTCC 3019, 24 h): 75 µg/mL (≈ 245 µM)

Clc1ccc(COC(Cn2ccnc2)c2ccc(Cl)cc2Cl)c(Cl)c1 (configuration not stated) [MICONAZOLE]
MIC ([Candida] aaseri; [8]): 9.9 µg/mL (≈ 23.8 µM)
MIC (Candida parapsilosis; [9]): 9.9 µg/mL (≈ 23.8 µM)
MIC (Candida albicans [2]; MTCC 854, 24 h): 9.9 µg/mL (≈ 23.8 µM)
MIC (Candida albicans [3]; MTCC 183, 24 h): 9.9 µg/mL (≈ 23.8 µM)
MIC (Candida albicans [5]; MTCC 7315, 24 h): 9.9 µg/mL (≈ 23.8 µM)
MIC (Candida albicans [6]; MTCC 3958, 24 h): 9.9 µg/mL (≈ 23.8 µM)
MIC (Nakaseomyces glabratus [7]; MTCC 3019, 24 h): 9.9 µg/mL (≈ 23.8 µM)

NYSTATIN
MIC ([Candida] aaseri): 150 µg/mL
MIC (Candida parapsilosis): 150 µg/mL
MIC (Candida albicans [2]): 150 µg/mL
MIC (Candida albicans [3]): 150 µg/mL
MIC (Candida albicans [5]): 150 µg/mL
MIC (Candida albicans [6]): 150 µg/mL
MIC (Nakaseomyces glabratus [7]): 150 µg/mL
